The species entered for series [1] is Homo sapiens. In words: Binding affinity to human STING 293Q mutant assessed as thermal stability by measuring melting temperature […] differential scanning fluorimetry (reference value: 46.25 degreeC). The settings on record: filed as activator. A digest of the protocol: (§1)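 Thermal shift by DSF: 5 μM STING protein, 50 μM compound and 10× SYPRO Orange in 10 mM HEPES pH 7.5, 150 mM NaCl. Samples heated from 30 to 80 °C at 0.5 °C/min. Tm taken as the temperature of median fluorescence between onset and maximum; n = 3.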
A general note: DSF heats the sample and reads unfolding from a dye or from intrinsic fluorescence.

For series [2], the system named is Stimulator of interferon genes protein (Homo sapiens), Q86WV6 [UNDEFINED MUTATION]. In words: Binding affinity to human STING R232 mutant assessed as thermal stability by measuring melting temperature […] differential scanning fluorimetry (reference value: 38.75 degreeC). To be noted: filed as activator. A digest of the protocol:
as §1

For series [3], the species on record is Homo sapiens. In words: Binding affinity to human STING H232 mutant assessed as thermal stability by measuring melting temperature […] differential scanning fluorimetry (reference value: 39.5 degreeC). To be noted: filed as activator. An outline of the steps:
as §1

The target in series [4] is T1, Stimulator of interferon genes protein (Homo sapiens, UniProt Q86WV6). The series is described as follows: Activation of STING in human THP1-Dual cells assessed as increase in IP-10 secretion at 0.01 to 10 uM measured after 24 hrs by ELISA. In kind it is cell-based. To be noted: filed as activator, dose 0.01-10 µM. An outline of the steps:
(§2)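 THP1-Dual cells seeded at 10⁵ cells/well and treated for 24 h. Human IP-10 and IFN-β in supernatant quantified by ELISA kits. Concentration (pg/mL) derived from a standard curve.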
(In general: An ELISA detects its analyte on a solid surface through an enzyme-linked reagent.)

Series [5] concerns the target T1, Stimulator of interferon genes protein. The series is described as follows: Activation of STING in human THP1-Dual cells assessed as increase in IFNbeta secretion at 10 uM measured after 24 hrs by ELISA. Format: cell-based. To be noted: filed as activator. A digest of the protocol:
as §2

Series [6] shares this target. The series is described as follows: Activation of STING in human THP1-Dual cells assessed as increase in TBK1/IRF3 phosphorylation measured after 4 hrs by Western blot analysis. To be noted: filed as activator, dose 3.3-30 µM. In kind it is cell-based. A digest of the protocol: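 THP1-Dual cells (8 × 10⁵/well) treated at 3.3, 10 and 30 μM for 4 h, then lysed in SDS sample buffer and boiled. Lysates run on 10% SDS-PAGE and transferred to nitrocellulose. Blots probed for TBK1, phospho-TBK1 Ser172, IRF3, phospho-IRF3 Ser396 and GAPDH, with HRP secondaries and ECL detection.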
For orientation: A western blot detects proteins with antibodies after separation by electrophoresis.

The nature of series [7]: Solubility of the compound. In kind it is physicochemical.
Series [8] deals with T1, Stimulator of interferon genes protein. The series is described as follows: Activation of human STING (139 to 379 residues) expressed in THP1-Blue ISG cells at 10 uM incubated for 24 hrs by quanti-blue SEAP reporter gene assay relative to control. Format: cell-based. To be noted: filed as activator. An outline of the steps: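 THP1-Blue-ISG cells (1 × 10⁵/well) treated for 24 h; single-concentration screen at 10 μM. SEAP ISG reporter in 20 μL supernatant read with QUANTI-Blue at 650 nm. Activation given as fold over control, averaging at least two experiments.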

Series [9] has the same target. In words: Activation of STING in human THP1-Dual cells assessed as induction of NF-KB signaling at 0.005 to 10 uM measured after 24 hrs by Quanti-Blue reagent based assay. In kind it is cell-based. To be noted: filed as activator, dose 0.005-10 µM. An outline of the steps:
(§3)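 THP1-Dual cells (1 × 10⁵/well) treated for 24 h. Supernatant (20 μL) incubated 1 h at 37 °C with QUANTI-Blue, then absorbance read at 650 nm. Fold change calculated relative to vehicle control.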

Series [10] deals with Stimulator of interferon genes protein (Homo sapiens), Q86WV6 [R71H,G230A,R293Q]. The series is described as follows: Binding affinity to human STING HAQ mutant assessed as thermal stability by measuring melting temperature […] differential scanning fluorimetry (reference value: 37.25 degreeC). The settings on record: filed as activator. An outline of the steps:
as §1

The target of series [11] is T2, Stimulator of interferon genes protein (Mus musculus) (UniProt Q3TBT3).
T2 sequence (whole entry): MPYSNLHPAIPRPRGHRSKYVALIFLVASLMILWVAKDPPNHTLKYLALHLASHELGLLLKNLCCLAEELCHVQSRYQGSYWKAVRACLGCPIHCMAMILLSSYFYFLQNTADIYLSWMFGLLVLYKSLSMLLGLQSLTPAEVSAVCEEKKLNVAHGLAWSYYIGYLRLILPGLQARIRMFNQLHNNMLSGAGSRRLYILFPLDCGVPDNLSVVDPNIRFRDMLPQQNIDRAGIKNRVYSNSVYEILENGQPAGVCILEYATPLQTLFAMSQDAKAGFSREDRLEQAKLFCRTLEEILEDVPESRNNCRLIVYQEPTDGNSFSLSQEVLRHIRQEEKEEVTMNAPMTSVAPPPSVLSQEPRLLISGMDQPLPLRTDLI
The series is described as follows: Activation of mouse STING expressed in RAW-Lucia ISG cells at 50 uM incubated for 24 hrs by QUANTI-Luc luciferase reporter gene assay relative to control. To be noted: filed as activator.

The next series deals with 4T1. The series is described as follows: Antitumor activity against mouse 4T1 cells […] in orthotopic BALB/c mouse assessed as tumor regression at 10 mg/kg, iv administered on day 1,4 and 7 post inoculation. Format: functional, organism-based. The settings on record: time 7.0 day. An outline of the steps: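 BALB/c mice bearing orthotopic 4T1 tumors (5 × 10⁵ cells in the breast fat pad; n = 5) dosed iv at 10 mg/kg on days 1, 4 and 7 once tumors reached about 50–100 mm³. Tumor volume calculated as (a × b²)/2 and, with body weight, measured twice weekly.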

The species named for another series is Mus musculus. The series is described as follows: Binding affinity to mouse STING mR231 mutant assessed as thermal stability by measuring melting temperature […] differential scanning fluorimetry (reference value: 42 degreeC). To be noted: filed as activator. A digest of the protocol: as §1
Series [12] deals with T1, Stimulator of interferon genes protein. In words: Activation of STING in human THP1-Dual cells assessed as induction of ISG signaling at 0.005 to 10 uM measured after 24 hrs by Quanti-Blue reagent based assay. In kind it is cell-based. The settings on record: filed as activator, dose 0.005-10 µM. A digest of the protocol: as §3
Series [13] has the same target. In words: Agonist activity at wild type human STING expressed in baculovirus infected Sf21 insect cells.
Series [14] concerns the target Stimulator of interferon genes protein (Homo sapiens, UniProt Q86WV6, G230A/R293Q/R71H). In words: Agonist activity at human STING HAQ expressed in baculovirus infected Sf21 insect cells.
For series [15], the target named is T1, Stimulator of interferon genes protein. In words: Inhibition of [3H]-cGAMP binding to STING (unknown origin).

SMILES strings stand for the structures. Activity calls are given as the source filed them. No cut-off for these calls is given here.

T1 sequence (Q86WV6 whole entry): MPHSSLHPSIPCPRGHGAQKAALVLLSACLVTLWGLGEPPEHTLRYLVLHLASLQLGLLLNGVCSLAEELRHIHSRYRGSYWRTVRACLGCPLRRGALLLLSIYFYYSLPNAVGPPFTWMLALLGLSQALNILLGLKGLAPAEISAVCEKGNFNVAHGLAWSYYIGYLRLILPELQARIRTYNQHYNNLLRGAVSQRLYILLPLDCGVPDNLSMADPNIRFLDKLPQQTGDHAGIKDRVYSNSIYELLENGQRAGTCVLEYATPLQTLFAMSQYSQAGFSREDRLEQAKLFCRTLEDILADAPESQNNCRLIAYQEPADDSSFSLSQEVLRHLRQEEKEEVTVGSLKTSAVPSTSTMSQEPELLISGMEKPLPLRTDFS
Stimulator of interferon genes protein (Homo sapiens), Q86WV6 [UNDEFINED MUTATION], sequence (Q86WV6 whole entry, looked up, change not shown): as the sequence (Q86WV6 whole entry) above
Stimulator of interferon genes protein (Homo sapiens, UniProt Q86WV6, G230A/R293Q/R71H), sequence (Q86WV6 whole entry R71H/G230A/R293Q): as the sequence (Q86WV6 whole entry) above, with R71H, G230A, R293Q counted along it
Stimulator of interferon genes protein (Homo sapiens), Q86WV6 [R71H,G230A,R293Q], sequence (Q86WV6 whole entry R71H/G230A/R293Q): as the sequence (Q86WV6 whole entry) above, with R71H, G230A, R293Q counted along it

Broadly, the solubility is how much of the substance goes into solution per volume. The low end stands for a poorly soluble substance, the high end for a readily soluble substance. As to `CCn1nc(C)cc1C(=O)/N=c1\[nH]c2cc(C(N)=O)cc(OC)c2n1C/C=C/Cn1/c(=N/C(=O)c2cc(C)nn2CC)[nH]c2cc(C(N)=O)cc(OCCCN3CCOCC3)c21.Cl.Cl.Cl`, the Tm in the series listed under Homo sapiens [1] was found to be 49 °C; in series [2], 48.5 °C; in the series filed under Homo sapiens [3] it was 50.2 °C; in series [10] it was 48.8 °C; in the series listed under Mus musculus, 55.5 °C. In addition, the result (in series [4]; in [5]; in [9]; in the series with 4T1; in [12]) was Active. The Activity entry in series [6] is “Dose-Dependent Effect”. In [7], the solubility was 3230 µg/mL. The fold change (FC) was 26 in [8] and 8.11 in series [11].
As usually defined, the EC50 is the concentration giving half of the maximal effect. Take `COc1cc2cc(C(=O)CCC(=O)O)sc2cc1OC`: the EC50 in series [13] was determined as 24 µM; in [14], 8.3 µM.
The term IC50 denotes the concentration that inhibits the measured activity by half. As to `CCn1nc(C)cc1C(=O)/N=c1\[nH]c2cc(C(=O)O)ccc2n1C[C@@H](O)c1ccccc1`, the IC50 in [15] worked out at 14 µM.

For the origin of these results see ChEMBL document CHEMBL4808161, “Structure-Activity Relationship Study of Amidobenzimidazole Analogues Leading to Potent and Systemically Administrable Stimulator of Interferon Gene (STING) Agonists” (J Med Chem, 2021).
